Experimental data from ChEMBL document CHEMBL3352430, “4-Aminopyridyl-based CYP51 inhibitors as anti-Trypanosoma cruzi drug leads with improved pharmacokinetic profile and in vivo potency” (J Med Chem, 2014).

Columns and labels:
[1] = target: Sterol 14-alpha demethylase (Trypanosoma cruzi (strain CL Brener), UniProt Q7Z1V1); experiment: Binding affinity to Trypanosoma cruzi CYP51 by UV-vis titration method; conditions: read-out: Kd(app)
Trypanosoma cruzi [2] = experiment: Antitrypanosomal activity against Trypanosoma cruzi Y luc infected in mouse assessed as inhibition of parasitemia at 50 mg/kg, po bid in 20% Kolliphor administered for 4 consecutive days starting on day 3 of infection measured on day 7 post infection relative to vehicle-treated control; format: functional
Summary of the method: (§1)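 Female Swiss Webster mice, 8 weeks old, infected ip with 10^5 T. cruzi Y luc trypomastigotes. Only mice with detectable luminescence on day 3 were treated. Compound given by oral gavage bid for four days, as a suspension in 20% HPβCD or a solution in 20% Kolliphor, five mice per group. Vehicle group and benznidazole 50 mg/kg served as controls. On day 7, mice were injected ip with 150 mg/kg d-luciferin and imaged after 5 min under isoflurane. Percent inhibition calculated against untreated mice; two-tailed paired t test.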

Cytochrome P450 1A2 = target: T1, Cytochrome P450 1A2 (Homo sapiens, UniProt P05177); experiment: Inhibition of CYP1A2 in human liver microsomes at 1 uM; format: ADME
T1 sequence (P05177 whole entry): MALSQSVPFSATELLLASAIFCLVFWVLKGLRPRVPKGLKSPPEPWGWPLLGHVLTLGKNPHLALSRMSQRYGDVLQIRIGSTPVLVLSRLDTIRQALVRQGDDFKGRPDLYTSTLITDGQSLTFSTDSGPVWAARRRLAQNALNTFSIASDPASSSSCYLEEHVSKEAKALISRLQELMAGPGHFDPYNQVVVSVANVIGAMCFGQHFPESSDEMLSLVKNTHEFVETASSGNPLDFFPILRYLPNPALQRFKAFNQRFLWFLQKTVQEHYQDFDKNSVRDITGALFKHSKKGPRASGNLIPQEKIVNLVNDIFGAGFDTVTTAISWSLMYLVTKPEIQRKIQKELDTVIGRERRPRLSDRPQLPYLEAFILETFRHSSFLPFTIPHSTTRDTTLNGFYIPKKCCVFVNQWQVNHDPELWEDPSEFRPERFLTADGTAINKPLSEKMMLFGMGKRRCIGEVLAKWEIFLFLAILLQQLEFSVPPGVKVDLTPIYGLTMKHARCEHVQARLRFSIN

Trypanosoma cruzi [3] = experiment: Antitrypanosomal activity against Trypanosoma cruzi amastigotes infected in mouse C2C12 cells after 72 hrs by DAPI staining method; format: functional, organism-based; conditions: C2C12, 72 h
Liver [4] = experiment: Drug uptake in mouse liver at 50 mg/kg, po in 20% Kolliphor measured at 8 hrs post dose; format: ADME, organism-based; design: dose 50 mg/kg, route oral; conditions: in vivo
Summary of the method: (§2)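 Female Swiss Webster mice, 8 weeks old, given a single 50 mg/kg oral gavage dose in 20% HPβCD or 20% Kolliphor. Tissues taken from three mice at 2 and 8 h post dose. Homogenized by probe sonication in PBS (1:4 w/v), protein precipitated with acetonitrile, and compound measured by LC-MS/MS in μM.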

Liver [5] = experiment: Drug uptake in mouse liver at 50 mg/kg, po in 20% HP-beta-CD measured at 8 hrs post dose; format: ADME, organism-based; design: dose 50 mg/kg, route oral; conditions: in vivo; summary of the method: as §2
Heart [6] = experiment: Drug uptake in mouse heart at 50 mg/kg, po in 20% Kolliphor measured at 8 hrs post dose; format: ADME, organism-based; design: dose 50 mg/kg, route oral; conditions: in vivo; summary of the method: as §2
[7] = AUClast in mouse at 50 mg/kg, po in 20% Kolliphor; format: ADME, organism-based; design: time 0 - last, dose 50 mg/kg, route oral; conditions: plasma
Summary of the method: (§3)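 Female Swiss Webster mice, 8 weeks old, given one oral gavage dose of 50 mg/kg as a 10 mg/mL preparation in the named vehicle (20% HPβCD suspension or 20% Kolliphor). Plasma sampled at about 0.25, 0.5, 1, 2, 4, 6, 8, 12 and 24 h, n = 3 per time point. Protein precipitated with 5 volumes acetonitrile, filtered, then LC-MS/MS. Values are averages of three mice.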

Liver microsome [8] = experiment: Half life in human liver microsomes; format: ADME
Cytochrome P450 3A4 = Cytochrome P450 3A4 (Homo sapiens, UniProt P08684); experiment: Inhibition of CYP3A4 in human liver microsomes at 1 uM; format: ADME
Sequence of Cytochrome P450 3A4 (P08684 whole entry): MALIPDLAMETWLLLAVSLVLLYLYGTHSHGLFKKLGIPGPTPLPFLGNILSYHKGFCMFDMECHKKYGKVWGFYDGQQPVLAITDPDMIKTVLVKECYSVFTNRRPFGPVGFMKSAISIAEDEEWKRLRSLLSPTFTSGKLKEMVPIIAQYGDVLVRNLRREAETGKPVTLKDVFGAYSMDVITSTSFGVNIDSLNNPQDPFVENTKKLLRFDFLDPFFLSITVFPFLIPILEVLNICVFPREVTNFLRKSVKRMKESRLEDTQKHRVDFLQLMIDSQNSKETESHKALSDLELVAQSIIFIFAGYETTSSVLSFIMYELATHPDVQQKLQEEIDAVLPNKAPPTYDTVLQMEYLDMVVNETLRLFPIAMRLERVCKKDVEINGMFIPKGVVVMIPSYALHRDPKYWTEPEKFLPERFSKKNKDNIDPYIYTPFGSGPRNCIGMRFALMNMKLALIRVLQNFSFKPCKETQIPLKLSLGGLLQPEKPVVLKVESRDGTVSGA

C2C12 = experiment: Cytotoxicity against mouse C2C12 cells up to 10 uM; format: cell-based
Summary of the method: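 Mouse C2C12 myoblasts infected with T. cruzi CA-I/72, then exposed at 24 h postinfection to compound at 10 μM down to 5 pM in 5-fold steps for 72 h at 37 °C. Cells fixed in paraformaldehyde, stained with DAPI and scored by automated imaging. Triplicate wells; uninfected and infected untreated wells as controls.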

[9] = Clearance in mouse at 50 mg/kg, po in 20% HP-beta-CD; format: ADME, organism-based; design: dose 50 mg/kg, route oral; conditions: in vivo; summary of the method: as §3
[10] = Half life in mouse at 50 mg/kg, po in 20% HP-beta-CD; format: ADME, organism-based; design: dose 50 mg/kg, route oral; conditions: in vivo; summary of the method: as §3
Liver microsome [11] = experiment: Half life in rat liver microsomes; format: ADME
[12] = Clearance in mouse at 50 mg/kg, po in 20% Kolliphor; format: ADME, organism-based; design: dose 50 mg/kg, route oral; conditions: in vivo; summary of the method: as §3
Trypanosoma cruzi [13] = experiment: Antitrypanosomal activity against Trypanosoma cruzi Y luc infected in mouse assessed as inhibition of parasitemia at 25 mg/kg, po bid in 20% Kolliphor administered for 4 consecutive days starting on day 3 of infection measured on day 7 post infection relative to vehicle-treated control; format: functional; summary of the method: as §1
[14] = Tmax in mouse at 50 mg/kg, po in 20% HP-beta-CD; format: ADME, organism-based; design: dose 50 mg/kg, route oral; conditions: in vivo; summary of the method: as §3
[15] = Cmax in mouse at 50 mg/kg, po in 20% HP-beta-CD; format: ADME, organism-based; design: dose 50 mg/kg, route oral; conditions: in vivo; summary of the method: as §3
[16] = AUClast in mouse at 50 mg/kg, po in 20% HP-beta-CD; format: ADME, organism-based, Plasma; design: time 0 - last, dose 50 mg/kg, route oral; conditions: plasma; summary of the method: as §3
[17] = Drug uptake in mouse fat at 50 mg/kg, po in 20% Kolliphor measured at 8 hrs post dose; format: ADME, organism-based, Adipose tissue; design: dose 50 mg/kg, route oral; conditions: in vivo; summary of the method: as §2
Cytochrome P450 2C9 = Cytochrome P450 2C9 (Homo sapiens, UniProt P11712); experiment: Inhibition of CYP2C9 in human liver microsomes at 1 uM; format: ADME
Sequence of Cytochrome P450 2C9 (P11712 whole entry): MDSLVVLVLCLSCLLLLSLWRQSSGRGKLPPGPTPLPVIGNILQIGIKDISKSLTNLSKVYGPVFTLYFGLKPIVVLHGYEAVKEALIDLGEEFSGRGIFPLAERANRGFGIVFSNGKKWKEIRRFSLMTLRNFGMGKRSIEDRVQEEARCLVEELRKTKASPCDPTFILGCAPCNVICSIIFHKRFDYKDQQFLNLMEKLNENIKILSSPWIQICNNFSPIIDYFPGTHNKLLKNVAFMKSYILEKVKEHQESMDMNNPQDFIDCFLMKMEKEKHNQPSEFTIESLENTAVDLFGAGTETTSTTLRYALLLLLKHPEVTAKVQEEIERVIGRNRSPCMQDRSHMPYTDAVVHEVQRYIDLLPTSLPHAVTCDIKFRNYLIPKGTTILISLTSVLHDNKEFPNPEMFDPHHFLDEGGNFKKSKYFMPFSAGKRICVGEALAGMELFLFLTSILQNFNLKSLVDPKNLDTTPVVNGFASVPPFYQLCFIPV

[18] = Drug uptake in mouse skeletal muscle at 50 mg/kg, po in 20% HP-beta-CD measured at 8 hrs post dose; format: ADME, organism-based, Muscle tissue; design: dose 50 mg/kg, route oral; conditions: in vivo; summary of the method: as §2
[19] = Drug uptake in mouse fat at 50 mg/kg, po in 20% HP-beta-CD measured at 8 hrs post dose; format: ADME, organism-based, Adipose tissue; design: dose 50 mg/kg, route oral; conditions: in vivo; summary of the method: as §2
Liver [20] = experiment: Half life in mouse liver microsomes; format: ADME
Cytochrome P450 2D6 = Cytochrome P450 2D6 (Homo sapiens, UniProt P10635); experiment: Inhibition of CYP2D6 in human liver microsomes at 1 uM; format: ADME
Sequence of Cytochrome P450 2D6 (P10635 whole entry): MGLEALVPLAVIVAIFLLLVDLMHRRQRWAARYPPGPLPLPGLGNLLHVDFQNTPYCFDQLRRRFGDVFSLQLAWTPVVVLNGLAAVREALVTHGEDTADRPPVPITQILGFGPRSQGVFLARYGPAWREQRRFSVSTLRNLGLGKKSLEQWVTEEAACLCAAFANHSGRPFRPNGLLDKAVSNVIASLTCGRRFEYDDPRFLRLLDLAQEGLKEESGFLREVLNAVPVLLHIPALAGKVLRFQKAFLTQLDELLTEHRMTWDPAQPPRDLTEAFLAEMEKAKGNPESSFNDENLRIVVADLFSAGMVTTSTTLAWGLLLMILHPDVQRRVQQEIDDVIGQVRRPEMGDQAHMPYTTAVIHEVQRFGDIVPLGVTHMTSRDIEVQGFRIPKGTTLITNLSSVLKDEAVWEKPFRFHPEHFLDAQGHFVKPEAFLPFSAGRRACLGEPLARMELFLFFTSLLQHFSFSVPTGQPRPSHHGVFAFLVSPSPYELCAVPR

[21] = Half life in mouse at 50 mg/kg, po in 20% Kolliphor; format: ADME, organism-based; design: dose 50 mg/kg, route oral; conditions: in vivo; summary of the method: as §3
Intestine [22] = experiment: Drug uptake in mouse intestine at 50 mg/kg, po in 20% Kolliphor measured at 8 hrs post dose; format: ADME, organism-based; design: dose 50 mg/kg, route oral; conditions: in vivo; summary of the method: as §2
Lung [23] = experiment: Drug uptake in mouse lung at 50 mg/kg, po in 20% HP-beta-CD measured at 8 hrs post dose; format: ADME, organism-based; design: dose 50 mg/kg, route oral; conditions: in vivo; summary of the method: as §2
Lung [24] = experiment: Drug uptake in mouse lung at 50 mg/kg, po in 20% Kolliphor measured at 8 hrs post dose; format: ADME, organism-based; design: dose 50 mg/kg, route oral; conditions: in vivo; summary of the method: as §2
Intestine [25] = experiment: Drug uptake in mouse intestine at 50 mg/kg, po in 20% HP-beta-CD measured at 8 hrs post dose; format: ADME, organism-based; design: dose 50 mg/kg, route oral; conditions: in vivo; summary of the method: as §2
[26] = Tmax in mouse at 50 mg/kg, po in 20% Kolliphor; format: ADME, organism-based; design: dose 50 mg/kg, route oral; conditions: in vivo; summary of the method: as §3
[27] = Cmax in mouse at 50 mg/kg, po in 20% Kolliphor; format: ADME, organism-based; design: dose 50 mg/kg, route oral; conditions: in vivo; summary of the method: as §3
Heart [28] = experiment: Drug uptake in mouse heart at 50 mg/kg, po in 20% HP-beta-CD measured at 8 hrs post dose; format: ADME, organism-based; design: dose 50 mg/kg, route oral; conditions: in vivo; summary of the method: as §2
[29] = Drug uptake in mouse skeletal muscle at 50 mg/kg, po in 20% Kolliphor measured at 8 hrs post dose; format: ADME, organism-based, Muscle tissue; design: dose 50 mg/kg, route oral; conditions: in vivo; summary of the method: as §2

Sequence of Sterol 14-alpha demethylase (Q7Z1V1 whole entry): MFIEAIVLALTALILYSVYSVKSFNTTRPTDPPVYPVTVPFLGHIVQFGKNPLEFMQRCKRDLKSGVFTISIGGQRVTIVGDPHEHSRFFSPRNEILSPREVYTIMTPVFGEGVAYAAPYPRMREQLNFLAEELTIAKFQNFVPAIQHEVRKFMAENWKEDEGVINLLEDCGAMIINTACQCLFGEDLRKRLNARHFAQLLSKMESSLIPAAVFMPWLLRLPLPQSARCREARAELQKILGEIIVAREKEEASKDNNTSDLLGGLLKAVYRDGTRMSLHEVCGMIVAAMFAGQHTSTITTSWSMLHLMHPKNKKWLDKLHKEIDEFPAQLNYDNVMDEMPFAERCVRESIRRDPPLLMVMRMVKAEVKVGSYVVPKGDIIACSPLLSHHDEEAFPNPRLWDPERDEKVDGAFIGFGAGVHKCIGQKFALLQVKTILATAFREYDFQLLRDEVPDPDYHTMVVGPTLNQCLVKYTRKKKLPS

Kd [1]: ≤ 0.01 µM
inhibition (INH) (Cytochrome P450 1A2): 2%
EC50 (Trypanosoma cruzi [3]): 0.17 µM
Drug uptake (Liver [4]): Active
Drug uptake (Liver [5]): Active
Drug uptake (Heart [6]): Active
AUC(0-t) [7]: 84.5 µM·h
t1/2 (Liver microsome [8]): 0.483 h
inhibition (INH) (Cytochrome P450 3A4): 9%
CL/F [9]: 52.5 mL/min/kg
half-life [10]: 2.5 h
t1/2 (Liver microsome [11]): 0.45 h
CL/F [12]: 17.4 mL/min/kg
Tmax [14]: 4.67 h
Cmax [15]: 5.1 µM
AUC(0-t) [16]: 26.6 µM·h
Drug uptake [17]: Active
inhibition (INH) (Cytochrome P450 2C9): 96%
Drug uptake [18]: Active
Drug uptake [19]: Active
t1/2 (Liver [20]): 0.967 h
inhibition (INH) (Cytochrome P450 2D6): 36%
half-life [21]: 3.1 h
Drug uptake (Intestine [22]): Active
Drug uptake (Lung [23]): Active
Drug uptake (Lung [24]): Active
Drug uptake (Intestine [25]): Active
Tmax [26]: 4.67 h
Cmax [27]: 7.35 µM
Drug uptake (Heart [28]): Active
Drug uptake [29]: Active
SMILES: O=C(N[C@H](Cc1c[nH]c2ccccc12)C(=O)Nc1ccncc1)c1ccc(-c2ccc(F)c(C(F)(F)F)c2)cc1F
inhibition in vivo at 50 mg/kg (Trypanosoma cruzi [2]): 97.4%
Activity (C2C12): Non-toxic
inhibition in vivo at 25 mg/kg (Trypanosoma cruzi [13]): 89.1%
